Data as given in ChEMBL document CHEMBL1122498, “Improved delivery through biological membranes. 11. A redox chemical drug-delivery system and its use for brain-specific delivery of phenylethylamine” (1983).

What was measured:
Type in all cases: functional
[1] = species on record: Homo sapiens; assay: In vitro facile oxidative conversion to the corresponding quaternary derivative 5a in heparinized human whole blood
[2] = species on record: Homo sapiens; assay: Half life during the site specific conversion to the quaternary derivative 5a in heparinized human whole blood was determined
[3] = species on record: Rattus norvegicus; assay: In vitro facile oxidative conversion to the corresponding quaternary derivative 5a in rat brain homogenate
Procedure, shortened: (§1)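 Rat brain (2.0 g) homogenized in 10 mL phosphate buffer pH 7.4, centrifuged, heated 50 °C for 5 min, recentrifuged, and diluted to 100 mL (2%). To 10 mL was added 0.2 mL of 6.25 × 10⁻⁴ M methanolic dihydro derivative. First-order k and t1/2 derived.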

[4] = species on record: Rattus norvegicus; assay: Half life during the site specific conversion to the quaternary derivative 5a in rat brain homogenate was determined; procedure, shortened: as §1
[5] = species on record: Homo sapiens; assay: In vitro facile oxidative conversion to the corresponding quaternary derivative 5a in fresh human plasma
Procedure, shortened: (§2)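 Dihydro derivative in methanol (0.2 mL of 6.25 × 10⁻⁴ M) diluted to 10 mL with 20% fresh human plasma in phosphate buffer pH 7.4. Held at 37 °C with UV scans 400–250 nm every 10 min for 2 h against a plasma/methanol reference. Oxidation to the pyridinium salt followed by loss at ~350 nm and gain at 262 nm. First-order k and t1/2 derived.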

[6] = species on record: Homo sapiens; assay: Half life during the site specific conversion to the quaternary derivative 5a in fresh human plasma was determined; procedure, shortened: as §2
[7] = species on record: Rattus norvegicus; assay: In vitro facile oxidative conversion to the corresponding quaternary derivative 5a in rat liver homogenate
Procedure, shortened: (§3)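 Sprague-Dawley rat liver (5.0 g) homogenized in 50 mL phosphate buffer pH 7.4, centrifuged, heated 50 °C for 5 min, recentrifuged, and diluted to 250 mL (2%). Dihydro derivative (0.2 mL of 6.25 × 10⁻⁴ M in methanol) diluted to 10 mL with homogenate. UV scans at 37 °C from 400 to 250 nm every 5 min for 1 h against a homogenate/methanol reference. First-order k and t1/2 derived.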

[8] = species on record: Rattus norvegicus; assay: Half life during the site specific conversion to the quaternary derivative 5a in rat liver homogenate was determined; procedure, shortened: as §3

## CCOC(=O)C1=CN(C)C=C(C(=O)NCCc2ccccc2)C1
[1]
  Activity: 1.13 10e-4 K s-1
[2]
  T1/2: 70.2 min
[3]
  Activity: 0.174 10e-4 K s-1
[4]
  T1/2: 666 min

## CN1C=C(C(=O)NCCc2ccccc2)CC(C(=O)NCCc2ccccc2)=C1
[1]
  Activity: 0.494 10e-4 K s-1
[2]
  T1/2: 234 min
[3]
  Activity: 0.084 10e-4 K s-1
[4]
  T1/2: 1370 min

## O=C(NCCc1ccccc1)C1=CN(Cc2ccccc2)C=CC1
[1]
  Activity: 4.74 10e-4 K s-1
[5]
  Activity: 0.74 10e-4 K s-1
[6]
  T1/2: 156 min
[2]
  T1/2: 24.4 min
[3]
  Activity: 2.1 10e-4 K s-1
[7]
  Activity: 7.5 10e-4 K s-1
[8]
  T1/2: 15.3 min
[4]
  T1/2: 55 min

## CN1C=CCC(C(=O)NCCc2ccccc2)=C1
[1]
  Activity: 8.4 10e-4 K s-1
[5]
  Activity: 1.8 10e-4 K s-1
[6]
  T1/2: 64.2 min
[2]
  T1/2: 13.7 min
[3]
  Activity: 4.12 10e-4 K s-1
[7]
  Activity: 8.13 10e-4 K s-1
[8]
  T1/2: 14.4 min
[4]
  T1/2: 28.2 min
